In ChEMBL document CHEMBL1157184, “Hymenoic acid, a novel specific inhibitor of human DNA polymerase lambda from a fungus of Hymenochaetaceae sp” (Bioorg Med Chem, 2008):
Activity calls are given as the source filed them. The rule behind the calls is not given here.

Columns and labels:
[1] = molecular target: T1, DNA polymerase alpha subunit B (Bos taurus) (UniProt Q58D13); test: Inhibition of calf DNA polymerase alpha at 200 uM
T1 sequence (whole entry): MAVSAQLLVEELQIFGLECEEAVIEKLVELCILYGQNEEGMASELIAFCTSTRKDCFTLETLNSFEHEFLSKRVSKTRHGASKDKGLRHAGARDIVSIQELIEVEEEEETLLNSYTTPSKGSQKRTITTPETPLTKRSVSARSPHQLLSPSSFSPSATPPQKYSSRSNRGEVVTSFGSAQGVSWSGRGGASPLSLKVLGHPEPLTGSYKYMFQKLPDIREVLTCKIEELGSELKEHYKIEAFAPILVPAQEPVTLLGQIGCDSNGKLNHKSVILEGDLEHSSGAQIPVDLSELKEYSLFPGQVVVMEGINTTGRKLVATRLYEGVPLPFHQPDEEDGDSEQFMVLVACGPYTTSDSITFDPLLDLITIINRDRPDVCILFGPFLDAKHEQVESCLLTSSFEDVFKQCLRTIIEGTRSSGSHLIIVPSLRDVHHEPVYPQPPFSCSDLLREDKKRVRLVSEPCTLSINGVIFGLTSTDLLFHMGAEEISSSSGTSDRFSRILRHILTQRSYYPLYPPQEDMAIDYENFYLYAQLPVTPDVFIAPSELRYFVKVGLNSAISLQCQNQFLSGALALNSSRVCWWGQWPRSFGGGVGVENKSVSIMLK
How it was run: (§1)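 Compound dissolved in DMSO and sonicated 30 s, then held with each polymerase (final 0.05 U) in 50 mM Tris-HCl pH 7.5, 1 mM DTT, 50% glycerol, 0.1 mM EDTA at 0 °C for 10 min. Reaction with poly(dA)/oligo(dT)12-18 and dTTP ran 60 min at 37 °C (Taq at 74 °C). Activity relative to no-compound control; means ± SEM, four independent experiments.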

Homo sapiens [2] = species on record: Homo sapiens; test: Inhibition of human DNA polymerase epsilon at 200 uM; how it was run: as §1
Oryza sativa = test: Inhibition of rice DNA polymerase lambda at 200 uM; how it was run: as §1
Oncorhynchus masou = test: Inhibition of fish DNA polymerase delta at 200 uM; how it was run: as §1
[3] = molecular target: T2, DNA polymerase alpha catalytic subunit (Drosophila melanogaster) (UniProt P26019); test: Inhibition of fruit fly DNA polymerase alpha at 200 uM; how it was run: as §1
T2 sequence (whole entry): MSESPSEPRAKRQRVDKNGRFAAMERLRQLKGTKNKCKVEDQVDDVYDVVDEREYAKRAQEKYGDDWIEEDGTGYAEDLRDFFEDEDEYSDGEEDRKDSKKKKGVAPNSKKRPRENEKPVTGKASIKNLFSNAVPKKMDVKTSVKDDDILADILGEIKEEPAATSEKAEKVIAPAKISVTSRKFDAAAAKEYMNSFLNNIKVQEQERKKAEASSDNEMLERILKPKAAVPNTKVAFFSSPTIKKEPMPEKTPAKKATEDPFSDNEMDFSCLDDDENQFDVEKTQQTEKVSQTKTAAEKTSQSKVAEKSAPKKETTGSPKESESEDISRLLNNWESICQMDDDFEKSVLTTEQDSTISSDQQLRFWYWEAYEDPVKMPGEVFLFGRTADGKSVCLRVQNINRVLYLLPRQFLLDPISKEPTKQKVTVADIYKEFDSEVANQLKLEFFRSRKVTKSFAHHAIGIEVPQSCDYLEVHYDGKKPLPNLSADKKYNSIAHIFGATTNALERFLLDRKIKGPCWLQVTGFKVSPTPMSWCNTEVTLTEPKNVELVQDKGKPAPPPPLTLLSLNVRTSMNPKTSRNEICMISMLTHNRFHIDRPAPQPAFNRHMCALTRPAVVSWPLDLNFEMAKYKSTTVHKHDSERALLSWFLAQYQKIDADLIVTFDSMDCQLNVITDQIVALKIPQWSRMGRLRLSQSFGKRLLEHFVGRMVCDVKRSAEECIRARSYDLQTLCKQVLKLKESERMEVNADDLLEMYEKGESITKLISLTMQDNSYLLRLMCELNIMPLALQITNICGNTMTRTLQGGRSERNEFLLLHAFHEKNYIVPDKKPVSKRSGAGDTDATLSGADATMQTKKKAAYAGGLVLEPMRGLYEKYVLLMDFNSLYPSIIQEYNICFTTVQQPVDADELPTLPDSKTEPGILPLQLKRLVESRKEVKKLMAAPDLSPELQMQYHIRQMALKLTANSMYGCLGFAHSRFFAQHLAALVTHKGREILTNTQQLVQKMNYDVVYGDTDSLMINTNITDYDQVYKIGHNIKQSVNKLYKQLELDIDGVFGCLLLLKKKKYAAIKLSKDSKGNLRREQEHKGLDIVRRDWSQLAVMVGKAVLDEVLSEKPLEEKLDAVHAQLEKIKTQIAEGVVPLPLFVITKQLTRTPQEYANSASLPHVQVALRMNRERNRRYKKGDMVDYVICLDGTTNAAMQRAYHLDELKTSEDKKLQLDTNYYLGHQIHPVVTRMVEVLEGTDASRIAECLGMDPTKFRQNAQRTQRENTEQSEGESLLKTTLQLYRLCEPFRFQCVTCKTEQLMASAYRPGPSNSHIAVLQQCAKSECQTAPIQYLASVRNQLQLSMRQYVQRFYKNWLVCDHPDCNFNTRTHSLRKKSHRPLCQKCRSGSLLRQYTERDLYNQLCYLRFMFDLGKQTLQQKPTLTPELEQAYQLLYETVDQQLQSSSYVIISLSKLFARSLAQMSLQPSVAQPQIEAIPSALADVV

Drosophila melanogaster = test: Inhibition of fruit fly DNA polymerase beta at 200 uM; how it was run: as §1
[4] = molecular target: DNA polymerase (Drosophila melanogaster) (UniProt Q9GV40); test: Inhibition of fruit fly DNA polymerase epsilon at 200 uM; how it was run: as §1
DNA polymerase (Drosophila melanogaster), sequence (Q9GV40 as listed by the source): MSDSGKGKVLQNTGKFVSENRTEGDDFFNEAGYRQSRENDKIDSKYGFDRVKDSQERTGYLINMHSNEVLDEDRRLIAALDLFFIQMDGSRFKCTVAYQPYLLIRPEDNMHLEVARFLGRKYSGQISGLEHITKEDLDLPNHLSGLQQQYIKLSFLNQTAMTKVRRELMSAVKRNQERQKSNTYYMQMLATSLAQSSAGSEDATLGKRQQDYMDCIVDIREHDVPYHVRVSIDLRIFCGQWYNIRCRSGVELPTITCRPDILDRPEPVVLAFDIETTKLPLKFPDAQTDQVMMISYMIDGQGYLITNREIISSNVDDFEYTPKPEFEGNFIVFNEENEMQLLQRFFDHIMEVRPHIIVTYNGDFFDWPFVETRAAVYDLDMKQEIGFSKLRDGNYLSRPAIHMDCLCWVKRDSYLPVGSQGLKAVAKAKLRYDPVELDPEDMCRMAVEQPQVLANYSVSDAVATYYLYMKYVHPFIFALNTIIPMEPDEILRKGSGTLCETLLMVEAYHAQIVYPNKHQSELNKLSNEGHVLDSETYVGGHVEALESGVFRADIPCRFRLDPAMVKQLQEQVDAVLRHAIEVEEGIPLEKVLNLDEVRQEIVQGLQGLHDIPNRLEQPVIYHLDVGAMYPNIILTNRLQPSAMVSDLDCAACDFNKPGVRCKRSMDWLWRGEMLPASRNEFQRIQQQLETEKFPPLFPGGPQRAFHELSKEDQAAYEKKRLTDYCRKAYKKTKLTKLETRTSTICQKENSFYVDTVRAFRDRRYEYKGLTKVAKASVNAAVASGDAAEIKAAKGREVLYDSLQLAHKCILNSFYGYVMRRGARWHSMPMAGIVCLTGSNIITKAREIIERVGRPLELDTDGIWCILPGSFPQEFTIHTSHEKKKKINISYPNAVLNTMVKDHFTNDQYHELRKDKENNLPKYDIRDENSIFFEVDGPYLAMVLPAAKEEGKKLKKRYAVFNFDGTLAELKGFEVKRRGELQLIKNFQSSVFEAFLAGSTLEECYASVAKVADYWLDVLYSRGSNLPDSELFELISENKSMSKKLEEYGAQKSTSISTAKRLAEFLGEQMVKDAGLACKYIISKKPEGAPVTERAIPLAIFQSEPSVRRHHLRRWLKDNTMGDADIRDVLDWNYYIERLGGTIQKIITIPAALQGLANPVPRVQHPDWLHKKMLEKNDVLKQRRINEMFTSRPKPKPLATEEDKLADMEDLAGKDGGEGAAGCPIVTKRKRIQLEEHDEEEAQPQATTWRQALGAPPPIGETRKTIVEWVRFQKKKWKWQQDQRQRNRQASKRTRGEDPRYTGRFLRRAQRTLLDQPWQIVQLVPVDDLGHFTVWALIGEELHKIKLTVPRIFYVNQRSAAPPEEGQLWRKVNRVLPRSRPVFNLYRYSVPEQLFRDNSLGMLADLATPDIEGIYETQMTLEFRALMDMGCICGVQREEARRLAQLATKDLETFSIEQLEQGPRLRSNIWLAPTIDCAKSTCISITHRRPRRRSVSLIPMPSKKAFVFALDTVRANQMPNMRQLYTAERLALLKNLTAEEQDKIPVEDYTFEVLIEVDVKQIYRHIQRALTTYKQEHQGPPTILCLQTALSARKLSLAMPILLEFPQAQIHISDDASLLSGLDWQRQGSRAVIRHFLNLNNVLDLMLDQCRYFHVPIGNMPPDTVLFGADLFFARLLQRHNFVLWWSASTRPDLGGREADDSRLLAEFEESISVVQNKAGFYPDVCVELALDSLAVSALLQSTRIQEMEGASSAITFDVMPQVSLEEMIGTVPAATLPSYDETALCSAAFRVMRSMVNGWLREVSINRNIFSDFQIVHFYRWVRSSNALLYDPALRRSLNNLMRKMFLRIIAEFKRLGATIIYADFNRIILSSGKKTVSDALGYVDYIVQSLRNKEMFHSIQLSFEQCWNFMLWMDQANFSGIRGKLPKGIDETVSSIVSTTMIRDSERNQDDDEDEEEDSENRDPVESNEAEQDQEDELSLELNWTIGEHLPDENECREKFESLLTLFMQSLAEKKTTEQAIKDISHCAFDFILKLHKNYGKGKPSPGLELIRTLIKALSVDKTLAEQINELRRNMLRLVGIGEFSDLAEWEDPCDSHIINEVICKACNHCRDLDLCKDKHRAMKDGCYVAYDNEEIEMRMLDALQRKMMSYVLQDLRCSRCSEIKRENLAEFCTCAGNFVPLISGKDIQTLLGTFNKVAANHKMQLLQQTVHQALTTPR

[5] = test system: Brassica oleracea var. botrytis; test: Inhibition of cauliflower DNA polymerase epsilon at 200 uM; how it was run: as §1
Escherichia coli = test: Inhibition of Escherichia coli DNA polymerase I Klenow fragment at 200 uM; how it was run: as §1
[6] = molecular target: DNA polymerase I, thermostable (Thermus aquaticus) (UniProt P19821); test: Inhibition of Taq polymerase at 200 uM; how it was run: as §1
DNA polymerase I, thermostable (Thermus aquaticus), sequence (P19821 whole entry): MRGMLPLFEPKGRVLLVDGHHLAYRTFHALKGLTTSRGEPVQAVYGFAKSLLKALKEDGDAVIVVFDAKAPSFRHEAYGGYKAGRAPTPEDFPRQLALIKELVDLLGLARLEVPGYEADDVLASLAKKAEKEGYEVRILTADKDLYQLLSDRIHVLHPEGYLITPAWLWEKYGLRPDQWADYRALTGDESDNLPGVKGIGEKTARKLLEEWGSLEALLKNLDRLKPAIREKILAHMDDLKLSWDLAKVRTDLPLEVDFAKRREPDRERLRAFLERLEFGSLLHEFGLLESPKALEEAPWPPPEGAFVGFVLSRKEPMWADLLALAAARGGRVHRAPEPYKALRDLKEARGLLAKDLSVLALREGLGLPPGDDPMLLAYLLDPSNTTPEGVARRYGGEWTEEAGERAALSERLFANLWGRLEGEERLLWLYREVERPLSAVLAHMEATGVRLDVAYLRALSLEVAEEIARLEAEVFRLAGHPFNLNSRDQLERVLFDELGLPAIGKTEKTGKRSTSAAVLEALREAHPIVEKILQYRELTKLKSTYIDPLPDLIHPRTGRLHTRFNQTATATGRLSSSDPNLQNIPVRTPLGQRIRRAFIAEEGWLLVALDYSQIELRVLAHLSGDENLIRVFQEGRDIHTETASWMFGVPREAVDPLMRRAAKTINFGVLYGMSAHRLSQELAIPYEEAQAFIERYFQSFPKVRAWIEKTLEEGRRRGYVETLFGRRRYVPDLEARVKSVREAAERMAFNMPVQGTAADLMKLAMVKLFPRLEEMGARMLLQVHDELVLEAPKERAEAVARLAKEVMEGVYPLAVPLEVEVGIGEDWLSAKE

[7] = molecular target: T1, DNA polymerase alpha subunit B (Bos taurus); test: Inhibition of primase activity of calf polymerase alpha at 200 uM
[8] = test system: Human immunodeficiency virus; test: Inhibition of HIV reverse transcriptase at 200 uM
Homo sapiens [9] = species on record: Homo sapiens; test: Inhibition of human telomerse at 200 uM
How it was run: (§2)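 Each enzyme (0.05 U) was incubated with 200 μM compound. Activity was expressed as a percentage of the activity without compound (100%). Means ± SEM of four independent experiments.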

Mus musculus = species on record: Mus musculus; test: Inhibition of mouse inosine 5-monophosphate dehydrogenase type 2 at 200 uM; how it was run: as §2
[10] = test system: T4 polynucleotide kinase (Bacteriophage T4); test: Inhibition of T4 polynucleotide kinase at 200 uM

Question: `C/C(=C\CC[C@H](C)C(=O)O)[C@H]1CC[C@H](C(=O)O)CC1` was tested. Which Activity [1] did it give?
Answer: inactive

Question: And the Activity (Homo sapiens [2])?
Answer: inactive

Question: What about the Activity (Oryza sativa) of the same compound?
Answer: Active

Question: And the Activity (Oncorhynchus masou)?
Answer: inactive

Question: And the Activity [3]?
Answer: inactive

Question: And the Activity (Drosophila melanogaster)?
Answer: inactive

Question: And the Activity [4]?
Answer: inactive

Question: And the Activity [5]?
Answer: inactive

Question: And the Activity (Escherichia coli)?
Answer: inactive

Question: And the Activity [6]?
Answer: inactive

Question: What about the Activity [7] of the same compound?
Answer: inactive

Question: What about the Activity [8] of the same compound?
Answer: inactive

Question: And the Activity (Homo sapiens [9])?
Answer: inactive

Question: And the Activity (Mus musculus)?
Answer: inactive

Question: And the Activity [10]?
Answer: inactive
